Screens: PubChem BioAssay, several laboratories
proKLK7 act: proKLK7 zymogen activators, primary screen, biochemical, fluorescence intensity; 370,000 tested, 0.9% active; purified proKLK7, EDANS-DABCYL substrate fluorescence; 100% is mature enzyme control, 0% vehicle; activation, % at 7 µM; Kallikrein-7 (Homo sapiens), P49862; AID 652039, 2013;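 active means activation above the mean of all tested compounds plus 3 SD, computed per campaign excluding outliers beyond control limits, cut at about 13% in these data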
Runt-SMMHC FRET: inhibitors of RUNX1 Runt–CBFb-SMMHC binding, primary screen, biochemical, FRET, Cerulean-Runt, Venus-CBFb-SMMHC, uHTS. inhibition, % at 20 µM. 220,000 tested, 0.74% active. Cerulean-Runt/Venus-CBFb-SMMHC FRET ratio 530/480, 1 h;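 active means mean inhibition across duplicate retests at 20 µM reaching about 50%, limit read from the data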;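 further: 0% = DMSO wells and 100% = wells with excess untagged CBFb-SMMHC; inhibitors lower the FRET ratio by blocking Runt binding to CBFb-SMMHC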
Target sequence (Q01196 whole entry, looked up): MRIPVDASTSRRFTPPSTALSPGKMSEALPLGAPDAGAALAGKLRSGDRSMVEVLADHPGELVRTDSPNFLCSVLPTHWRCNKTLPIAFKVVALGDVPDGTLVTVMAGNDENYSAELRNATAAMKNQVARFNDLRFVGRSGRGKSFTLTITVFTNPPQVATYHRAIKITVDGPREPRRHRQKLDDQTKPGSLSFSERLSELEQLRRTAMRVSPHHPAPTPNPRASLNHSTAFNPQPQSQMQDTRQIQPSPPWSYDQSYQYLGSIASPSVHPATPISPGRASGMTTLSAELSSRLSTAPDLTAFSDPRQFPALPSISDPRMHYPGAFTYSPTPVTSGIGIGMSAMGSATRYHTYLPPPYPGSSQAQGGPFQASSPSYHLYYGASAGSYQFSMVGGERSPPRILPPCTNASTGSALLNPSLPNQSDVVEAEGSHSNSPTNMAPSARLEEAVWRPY
Target sequence (Q13951 whole entry, looked up): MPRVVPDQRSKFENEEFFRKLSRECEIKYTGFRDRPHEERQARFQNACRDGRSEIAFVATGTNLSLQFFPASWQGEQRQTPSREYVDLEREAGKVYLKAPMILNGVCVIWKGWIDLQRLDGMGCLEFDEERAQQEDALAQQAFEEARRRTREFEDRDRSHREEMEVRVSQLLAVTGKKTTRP
Wee1 stabilizer: Wee1 degradation inhibitors, primary screen, cell-based, HeLa, Wee1K328M-luciferase, luminescence; HeLa Luc-Wee1K328M stability; 100% = proteasome inhibitor MG132 effect; reporter increase, % at 5 µM; 220,000 tested, 1.2% active; AID 1321, 2008;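 active means activation above the mean of all tested compounds plus 3 SD, set per screening run, cut at about 8.8% in these data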;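 further: cells exposed to compound for 20 h before luminescence read; 0% = DMSO alone and 100% = MG132 at 30 µM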
Runt-CBFb FRET: inhibitors of RUNX1 Runt–CBFb binding, primary screen, biochemical, FRET, Cerulean-Runt, Venus-CBFb, uHTS; Cerulean-Runt/Venus-CBFb FRET ratio 530/480, 1 h; inhibition, % at 20 µM; 220,000 tested, 0.46% active;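 active means inhibition over about 50% at 20 µM in the single-dose screen, limit read from the data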;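 further: 0% = DMSO wells and 100% = excess unlabeled CBFb competitor control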
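test system = Cerulean-tagged RUNX1 Runt domain (FRET donor) fusion protein | reagent = Venus-CBFb binding partner, 100 nM | incubation = protein complex preformed 1 h, compound exposure 1 h, room temperature, dark | detection = FRET fluorescence | read-out basis = loss of energy transfer signal | controls = 5 µM unlabeled CBFb as full-inhibition high control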
RanGTP-Imp inh: inhibitors of RanGTP-importin-beta interaction, primary screen, biochemical, FRET, CFP-Ran, YFP-importin-beta, homogeneous. AID 2216, 2009. cell-free CFP-Ran/YFP-importin-beta FRET ratio. inhibition, % (concentration not given with the values). 300,000 tested, 1.1% active. Ran GTPase (GTP-bound) - importin-beta complex;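 active means more than half of the replicate wells show a fall in the fluorescence ratio signal beyond about 16%, limit read from the data, passing the limit was not always enough; inconclusive means exactly half of the replicate wells pass the set limit; inactive means fewer than half of replicates pass the limit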;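 further: 0% = DMSO wells and 100% = Ran loaded with GDP instead of GTP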
AI-2 QS mod: Vibrio harveyi AI-2 quorum sensing modulators, primary screen, JMH597 strain, luminescence/OD600 ratio; Vibrio harveyi JMH597 AI-2 luminescence/OD600 ratio, 9 h; stronger effect = lower value; strain lacks LuxN and CqsS sensors; 0 = neutral-control median; activity change, % at 7.5 µM; 300,000 tested, 0.4% active; AID 2094, 2009; in the data active means activity change below about -75%, passing the limit was not always enough; inconclusive means no clear call, values can overlap the other calls;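 further: luminescence divided by OD600 gain over 9 h not by final OD600 alone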
The depositor's hits bear a star. Most compounds without a hit are left out; they make up all but 2.9% or so of the library.

What do the screens show for `CCN(CC)CCNC(=S)Nc1ccc(F)cc1`?
proKLK7 act: 0.2; Runt-SMMHC FRET: -3.1; Wee1 stabilizer: -3.6; Runt-CBFb FRET: -1.7; RanGTP-Imp inh: 4.4; AI-2 QS mod: 21.4

Results for NNC(=O)c1cc(-c2cccs2)nc2ccccc12 ?
proKLK7 act: -30.2; Runt-SMMHC FRET: -3.7; Wee1 stabilizer: -3.0; Runt-CBFb FRET: -0.9; RanGTP-Imp inh: 1.4; AI-2 QS mod: 8.9

How did CCCCON1C(=O)c2cccc3cccc(c23)C1=O do in these assays?
proKLK7 act: 2.5; RanGTP-Imp inh: -6.2; AI-2 QS mod: 12.0

How did Cn1cc(/C=N\O)nc2c(=O)n(-c3ccccc3)c(=O)nc1-2 do in these assays?
proKLK7 act: 2.3; Runt-SMMHC FRET: 94.6*; Wee1 stabilizer: 0.6; Runt-CBFb FRET: 83.5*; RanGTP-Imp inh: 33.5*; AI-2 QS mod: 20.0

Results for O=C(CSc1nc2ncc(Cl)cc2[nH]1)N1CCC(Cc2ccccc2)CC1 ?
proKLK7 act: 0.4

How did O=c1oc2ccc3ccccc3c2cc1-c1nnc(-c2cccs2)o1 do in these assays?
proKLK7 act: -7.2; Runt-SMMHC FRET: 58.5*; Wee1 stabilizer: -4.2; Runt-CBFb FRET: 18.7; RanGTP-Imp inh: 113.5*; AI-2 QS mod: 11.5

How did O=C(/C=C/c1ccccc1[N+](=O)[O-])N1CCN(C(=O)c2ccco2)CC1 do in these assays?
proKLK7 act: 0.4; Runt-SMMHC FRET: -1.2; Wee1 stabilizer: 6.7; Runt-CBFb FRET: -32.4; RanGTP-Imp inh: 1.5; AI-2 QS mod: -9.7

Results for CCCNC(=O)C1(C)CCCN(C(=O)c2cccc(C(F)(F)F)c2)C1 (configuration not stated) ?
proKLK7 act: 0.0

How did CNCC(=O)N(CC(C)C)c1c(N)n(CC(C)C)c(=O)[nH]c1=O do in these assays?
proKLK7 act: 0.8; Runt-SMMHC FRET: 55.9*; Wee1 stabilizer: 3.3; Runt-CBFb FRET: 8.0; RanGTP-Imp inh: 1.9; AI-2 QS mod: 12.3

What do the screens show for `CC1(C)CC(=O)C2=C(C1)OC(=O)CC2c1cccs1` (configuration not stated)?
proKLK7 act: 0.5; Runt-SMMHC FRET: -1.3; Wee1 stabilizer: 2.0; Runt-CBFb FRET: 0.9; RanGTP-Imp inh: 3.6; AI-2 QS mod: 8.8

What do the screens show for `N#Cc1nc(-c2ccccc2F)oc1NCCc1ccccc1`?
proKLK7 act: -3.9; Runt-SMMHC FRET: -7.5; Wee1 stabilizer: 1.0; Runt-CBFb FRET: -3.9; RanGTP-Imp inh: 3.9; AI-2 QS mod: 16.9

How did Cc1ccc(-n2c(C(C)C)nc3oc4ccccc4c(=O)c3c2=O)cc1 do in these assays?
proKLK7 act: -0.7; Runt-SMMHC FRET: 0.8; Wee1 stabilizer: 10.3*; Runt-CBFb FRET: -0.6; RanGTP-Imp inh: -0.1

What do the screens show for `CCOC(=O)c1ccc(NC(=O)/C=C/c2cccs2)cc1`?
proKLK7 act: 1.4; Runt-SMMHC FRET: -3.1; Wee1 stabilizer: 10.6*; Runt-CBFb FRET: 0.5; RanGTP-Imp inh: -3.6; AI-2 QS mod: 20.1

How did Cc1ccc(NC(=O)c2cc(NC(=O)c3ccco3)ccc2N2CCOCC2)cc1Cl do in these assays?
proKLK7 act: -5.6; Runt-SMMHC FRET: -3.8; Wee1 stabilizer: -2.2; Runt-CBFb FRET: -2.7; RanGTP-Imp inh: -5.2; AI-2 QS mod: 27.6

What do the screens show for `N#CC(C#N)=C1C=C2C=C(N3CCCCCC3)CCC2CC1` (configuration not stated)?
proKLK7 act: 10.0; Runt-SMMHC FRET: 82.6*; Wee1 stabilizer: 1.5; Runt-CBFb FRET: 4.2; RanGTP-Imp inh: 44.5*; AI-2 QS mod: 30.4

What do the screens show for `Cc1nnc(SCC(=O)N2c3ccccc3CC2C)[nH]c1=O` (configuration not stated)?
proKLK7 act: 1.0; Runt-SMMHC FRET: -0.1; Wee1 stabilizer: -2.8; Runt-CBFb FRET: -0.8; RanGTP-Imp inh: 1.6; AI-2 QS mod: 26.1

How did CCOC(=O)COc1cccc2c(=O)n(CC(=O)NCc3ccc4c(c3)OCO4)ccc12 do in these assays?
proKLK7 act: 0.6; Runt-SMMHC FRET: 0.1; Wee1 stabilizer: 9.6*; RanGTP-Imp inh: 0.6; AI-2 QS mod: 17.6

What do the screens show for `CCOC(=O)C1=C(CSc2nc3c(cc2C#N)CN(C)CC3)OC(N)=C(C#N)C1c1ccncc1` (configuration not stated)?
proKLK7 act: 2.1; Runt-SMMHC FRET: 73.7*; Wee1 stabilizer: -1.6; Runt-CBFb FRET: 50.0; RanGTP-Imp inh: 20.8*; AI-2 QS mod: 1.2

What do the screens show for `Cc1ccc(NCc2ccccc2O)cc1C`?
proKLK7 act: -0.5; Runt-SMMHC FRET: -0.3; Wee1 stabilizer: 10.0*; Runt-CBFb FRET: -0.5; RanGTP-Imp inh: 4.0; AI-2 QS mod: -42.8

Results for O=C(NCC1CCCO1)C(=O)N/N=C/c1cc(Cl)ccc1O (configuration not stated) ?
proKLK7 act: -3.3; Runt-SMMHC FRET: -13.4; Wee1 stabilizer: 0.4; Runt-CBFb FRET: -1.6; RanGTP-Imp inh: -3.9; AI-2 QS mod: -89.5*

What do the screens show for `CSc1nc2c(c(=O)[nH]1)C(c1cccs1)C1=C(CCCC1=O)N2` (configuration not stated)?
proKLK7 act: -0.9; Runt-SMMHC FRET: -6.0; Wee1 stabilizer: -0.3; Runt-CBFb FRET: -1.9; RanGTP-Imp inh: 8.7; AI-2 QS mod: 3.6

Results for O=C(CCS(=O)(=O)Cc1cccc(Cl)c1)NCCc1ccccc1 ?
proKLK7 act: 0.4; RanGTP-Imp inh: 2.2; AI-2 QS mod: -8.8

What do the screens show for `O=C(/C=C/c1cccs1)NC1CC1`?
proKLK7 act: -0.1; Runt-SMMHC FRET: -3.6; Wee1 stabilizer: 1.7; Runt-CBFb FRET: 0.1; RanGTP-Imp inh: 21.1*; AI-2 QS mod: 15.3

Results for Cc1ccc(Sc2ncccc2C(=O)O)cc1C ?
proKLK7 act: 0.0; Runt-SMMHC FRET: 0.9; Wee1 stabilizer: -0.1; Runt-CBFb FRET: -1.6; RanGTP-Imp inh: 7.4; AI-2 QS mod: -85.7*

Results for Cc1ccc(S(=O)(=O)/C(C#N)=C/c2c(N3CCN(C)CC3)nc3ccccn3c2=O)cc1 ?
proKLK7 act: 3.0; Runt-SMMHC FRET: 10.0; Wee1 stabilizer: 0.5; Runt-CBFb FRET: 6.6; RanGTP-Imp inh: 65.5*; AI-2 QS mod: 12.1

What do the screens show for `CCOC(=O)C1=C(CSc2nc(-c3ccccc3)ccc2C#N)OC(N)=C(C#N)C1c1ccc(OC)cc1` (configuration not stated)?
proKLK7 act: -1.8; Runt-SMMHC FRET: -83.9; Wee1 stabilizer: 0.5; Runt-CBFb FRET: 21.5; RanGTP-Imp inh: 3.7; AI-2 QS mod: 17.8

How did COc1ccccc1N(CC(=O)N/N=C/c1ccc(C(=O)O)cc1)S(=O)(=O)c1ccc(C)cc1 do in these assays?
proKLK7 act: -0.2; Runt-SMMHC FRET: 0.7; Wee1 stabilizer: 9.0*; Runt-CBFb FRET: 4.6; RanGTP-Imp inh: -0.5; AI-2 QS mod: 22.0
